Here are results for 31 compounds from PubChem BioAssay AID2247 (Johns Hopkins Ion Channel Center, 2010).

Among all 300,000 compounds or so, about 1,200 (0.4%) were called active. The sample holds actives, similar compounds and a random draw of the others, so the mix is not that of the screen.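 How the source made its calls: active means B-score over 3 SD under the library average, no early fluorescence shift, positive overall ratio signal; inactive means the rest.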

Sequence of Short transient receptor potential channel 4 (Mus musculus) (Q9QUQ5 whole entry, looked up): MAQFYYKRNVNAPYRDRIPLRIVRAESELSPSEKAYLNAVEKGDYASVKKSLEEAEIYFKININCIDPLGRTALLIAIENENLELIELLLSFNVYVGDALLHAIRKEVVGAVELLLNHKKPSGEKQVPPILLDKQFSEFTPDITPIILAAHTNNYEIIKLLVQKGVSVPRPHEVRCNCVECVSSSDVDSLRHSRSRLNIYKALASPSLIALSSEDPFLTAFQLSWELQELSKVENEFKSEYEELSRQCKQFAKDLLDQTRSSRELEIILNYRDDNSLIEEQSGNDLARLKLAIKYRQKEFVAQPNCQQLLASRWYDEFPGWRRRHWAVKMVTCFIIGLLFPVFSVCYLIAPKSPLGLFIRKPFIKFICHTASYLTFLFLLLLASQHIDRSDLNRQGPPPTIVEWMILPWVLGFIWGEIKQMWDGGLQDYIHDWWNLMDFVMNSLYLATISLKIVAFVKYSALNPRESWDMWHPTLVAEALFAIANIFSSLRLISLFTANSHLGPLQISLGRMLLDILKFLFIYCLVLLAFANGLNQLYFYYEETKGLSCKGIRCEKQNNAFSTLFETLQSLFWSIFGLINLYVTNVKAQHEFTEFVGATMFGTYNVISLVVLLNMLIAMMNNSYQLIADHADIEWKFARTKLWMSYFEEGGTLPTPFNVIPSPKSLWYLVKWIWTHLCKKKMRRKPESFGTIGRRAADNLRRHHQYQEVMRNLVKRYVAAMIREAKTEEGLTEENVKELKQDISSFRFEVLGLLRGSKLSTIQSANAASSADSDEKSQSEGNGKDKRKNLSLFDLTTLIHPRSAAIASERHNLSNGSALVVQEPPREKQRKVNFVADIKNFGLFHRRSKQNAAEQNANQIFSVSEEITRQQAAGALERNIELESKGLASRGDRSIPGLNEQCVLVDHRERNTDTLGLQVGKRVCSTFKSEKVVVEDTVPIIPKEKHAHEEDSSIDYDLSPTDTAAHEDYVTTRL

This test concerns the target Short transient receptor potential channel 4 (Mus musculus) (UniProt Q9QUQ5). The test is described as follows: blockers of DAMGO-evoked TRPC4 calcium flux – Fluo4 calcium, HEK293 TRPC4beta/mu-opioid cells, primary screen (AID 2247). The settings on record: at 10 µM; stronger effect = lower value. In outline:
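Material: HEK293 cells with stable TRPC4beta plus mu-opioid receptor expression / Probe or stimulus: DAMGO in two steps, submaximal then maximal / Compound: single concentration per test compound / Technique: kinetic Fluo4 fluorescence imaging of calcium influx / Read-out: per-well B score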
Consider `Cc1onc(-c2c(F)cccc2Cl)c1C(=O)N(C)CC(=O)Nc1cccc(F)c1`, for which the B-score was -7 (active).
As for `CC(C)(O)C#Cc1ccc(CN2CCC(CO)(CCc3ccccc3)CC2)cc1`, the entry is “inactive”; as for `Cn1ncc(Br)c1C(=O)NC1CCCC1`, “inactive”.
As for `CC(C)n1c(COc2ccccc2)nc2ccccc21`, the entry is “inactive”; as for `Cc1ccccc1OCC(=O)NNC(=O)c1ccc(-n2cncn2)c([N+](=O)[O-])c1`, “inactive”; as for `CSc1ccc(/C=N/NC(=O)c2cccc(Cl)c2)cc1`, “inactive”.
As for `COc1cc(C(F)(F)F)nc2c(Br)c(C(C)(C)C)nn12`, the figure is -6 (active); as for `COc1ccc(CCN2C(=O)C(C)=C(C)C2=O)cc1OC`, “inactive”.
For `CC(C)Sc1ncnc2c1cnn2-c1ccccc1`, the B-score entry is “inactive”.
The entry for `Cc1ccc(NS(=O)(=O)c2ccc(C)c(NC(=O)COc3ccc4ccccc4c3)c2)c(C)c1` is “inactive”; for `Cn1c(=O)c2c(nc(OCc3cccnc3)n2Cc2ccccc2)n(C)c1=O` it is “inactive”; for `COc1ccc(OC)c(C(C)NC(=S)Nc2ccc(S(=O)(=O)Nc3ncccn3)cc2)c1` (stereo unspecified) it is “inactive”.
As for `COc1ccc(NC(=O)CCCC2CCCCC2)c(OC)c1`, the entry is “inactive”; as for `CC(C)Cc1nc(N2CCOCC2)c(C#N)c2c1CCC2`, -6 (active).
As for `CCCCCn1c(=O)[nH]c2cc(C(=O)NCCCN3CCCCC3C)ccc2c1=O` (stereo unspecified), the entry is “inactive”; as for `CCOC(=O)c1cc(C)nc(S(C)(=O)=O)c1C#N`, “inactive”; as for `CCCSc1nc2c(c(=O)n(C)c(=O)n2C)n1Cc1ccc(C)cc1`, “inactive”.
For the compound `CN1OC(COC(=O)c2ccc(Cl)cc2)CC1c1ccccc1` (stereo unspecified), the B-score result was “inactive”.
The entry for `C=C(C)COc1ccc(-c2n[nH]c(C)c2-c2ccccc2OC)c(O)c1` is “inactive”; for `CSc1ccc(/C=N\NC(=O)CC(=O)NC(C)C)cc1` it is -8 (active).
As for `NS(=O)(=O)c1ccc(CCNc2nc(C(F)(F)F)nc3ccccc23)cc1`, the entry is “inactive”; as for `O=C(OCC(=O)N1CCCC1=O)c1cc(S(=O)(=O)N2CCOCC2)ccc1Cl`, “inactive”.
Regarding `CC(=O)Nc1ccc(S(=O)(=O)Oc2ccc(Br)cc2C(=S)N2CCOCC2)cc1`, the B-score result is “inactive”.
For `N#Cc1c(NC(=O)CCCl)sc2c1CCCCC2`, the B-score result is “inactive”.
Turning to `CC1CN(CCCOc2ccccc2-c2ccccc2)CC(C)O1` (stereo unspecified), the B-score result is “inactive”.
The figure for `CC(C)n1c(NCc2c[nH]c3ccccc23)nc2ccccc21` is -8 (active).
For `CC1CC(C)CN(CCCNC(=O)c2csc3c2CCCCC3)C1` (stereo unspecified), the B-score result is “inactive”.
As for `COC(=O)c1sccc1NC(=O)CCC1CCCC1`, the B-score entry is “inactive”.
As for `CC1(C)OC(=O)C(=CSc2ccc(C(C)(C)C)cc2)C(=O)O1`, the entry is “inactive”; as for `COc1ncnc2sc3c(c12)CCCC3`, -6 (active).
As for `CN(C)CCN(C(=O)CN1C(=O)c2ccccc2C1=O)c1nc2cc3c(cc2s1)OCCO3`, the entry is “inactive”.
